Activity calls are given as the source filed them. The calls are words filed in the database; no cut-off is given here.
What was measured:
[1] = system: NCI-H1299; experiment: Antiproliferative activity against human NCI-H1299 cells assessed as inhibition of cell viability measured for 6 to 7 days by cell titer glo assay; assay type: functional, cell-based
Outline: (§1)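 Cells seeded in recommended growth medium, incubated overnight at 37°C in 5% CO2, then exposed to serial dilutions of inhibitor for 6–7 d. A parallel plate was read with CellTiter-Glo at compound addition as a T=0 value. The luminescent viability readout had no-cell background subtracted and was expressed as % of DMSO control.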

[2] = Antiproliferative activity against human BDCM cells assessed as inhibition of cell viability measured for 6 to 7 days by cell titer glo assay; assay type: functional, cell-based
Outline: (§2)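 Tumor lines plated in recommended growth media, overnight at 37°C, 5% CO2, then given serial dilutions; a T=0 plate read with CellTiter-Glo at dosing. After 6–7 d of exposure, viability read by CellTiter-Glo luminescence. No-cell wells subtracted, data expressed as % of DMSO control.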

[3] = Toxicity in SCID nude mouse xenografted with human K562 cells assessed as drug tolerance at 100 mg/kg, ip administered once daily for 5 consecutive days with 2 days off scheduled for 3 cycles measured upto 60 days; assay type: organism-based; settings: in vivo, 1440 h, time < 60 day
[4] = system: JVM-3; experiment: Antiproliferative activity against human JVM-3 cells assessed as inhibition of cell viability measured for 6 to 7 days by cell titer glo assay; assay type: functional, cell-based; outline: as §1
[5] = system: NCI-H1155; experiment: Antiproliferative activity against human NCI-H1155 cells assessed as inhibition of cell viability measured for 6 to 7 days by cell titer glo assay; assay type: functional, cell-based; outline: as §1
[6] = system: NAMALVA; experiment: Antiproliferative activity against human NAMALWA cells assessed as inhibition of cell viability measured for 6 to 7 days by cell titer glo assay; assay type: functional, cell-based; outline: as §1
[7] = Antiproliferative activity against human TO 175.T cells assessed as inhibition of cell viability measured for 6 to 7 days by cell titer glo assay; assay type: functional, cell-based
Outline: (§3)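 Cells seeded in recommended growth medium, held overnight at 37°C in 5% CO2, then exposed to serial dilutions of inhibitor for 6–7 d. A time-zero plate was read with CellTiter-Glo at dosing. Luminescent viability read at the end. No-cell wells subtracted as background, data expressed as percent of DMSO control.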

[8] = Toxicity in SCID nude mouse xenografted with human COLO 205 cells assessed as drug tolerance at 25 to 100 mg/kg, ip administered once daily for 5 consecutive days with 2 days off scheduled for 2 cycles measured upto 60 days; assay type: organism-based; settings: in vivo, 1440 h, dose 25-100 mg/kg, time 60 day
[9] = system: WiDr; experiment: Antiproliferative activity against human WiDr cells assessed as inhibition of cell viability measured for 6 to 7 days by cell titer glo assay; assay type: functional, cell-based
[10] = Toxicity in SCID nude mouse xenografted with human COLO 205 cells assessed as body weight loss at 25 to 100 mg/kg, ip administered once daily for 5 consecutive days with 2 days off scheduled for 2 cycles measured upto 60 days relative to control; assay type: organism-based; settings: in vivo, 1440 h, dose 25-100 mg/kg, time < 60 day
[11] = Toxicity in SCID nude mouse xenografted with human A549 cells assessed as drug tolerance at 25 to 100 mg/kg, ip administered once daily for 5 consecutive days with 2 days off scheduled for 3 cycles measured upto 60 days; assay type: organism-based; settings: in vivo, 1440 h, dose 25-100 mg/kg, time 60 day
[12] = system: SK-MEL-5; experiment: Antiproliferative activity against human SK-MEL-5 cells assessed as inhibition of cell viability measured for 6 to 7 days by cell titer glo assay; assay type: functional, cell-based; outline: as §3
[13] = system: HL-60; experiment: Antitumor activity in human HL-60 cells xenografted in SCID mouse assessed as median survival time at 25 mg/kg, ip administered once daily for 5 consecutive days with 2 days off scheduled for 2 cycles measured upto 120 days; assay type: functional; settings: time <= 120 day
[14] = system: LoVo; experiment: Antiproliferative activity against human LoVo cells assessed as inhibition of cell viability measured for 6 to 7 days by cell titer glo assay; assay type: functional, cell-based; outline: as §1
[15] = system: DOHH-2; experiment: Antiproliferative activity against human DOHH-2 cells assessed as inhibition of cell viability measured for 6 to 7 days by cell titer glo assay; assay type: functional, cell-based; outline: as §2
[16] = system: MHH-PREB-1; experiment: Antiproliferative activity against human MHH-PREB-1 cells assessed as inhibition of cell viability measured for 6 to 7 days by cell titer glo assay; assay type: functional, cell-based; outline: as §1
[17] = biological target: Aurora kinase C (Homo sapiens) (UniProt Q9UQB9); experiment: Binding affinity to Aurora C (unknown origin) assessed as dissociation half life
[18] = system: CA46; experiment: Antiproliferative activity against human CA46 cells assessed as inhibition of cell viability measured for 6 to 7 days by cell titer glo assay; assay type: functional, cell-based; outline: as §2
[19] = system: L-428; experiment: Antiproliferative activity against human L-428 cells assessed as inhibition of cell viability measured for 6 to 7 days by cell titer glo assay; assay type: functional, cell-based; outline: as §1
[20] = system: NALM-6; experiment: Antiproliferative activity against human NALM-6 cells assessed as inhibition of cell viability measured for 6 to 7 days by cell titer glo assay; assay type: functional, cell-based; outline: as §1
[21] = system: A549; experiment: Effect on cell cycle distribution in human A549 cells assessed as increase in 4N DNA content at 2 to 5000 nM incubated for 24 to 72 hrs by flow cytometry based analysis; assay type: functional; settings: dose 2-5000 nM, time 24-72 hrs
[22] = system: HCT-8; experiment: Antiproliferative activity against human HCT-8 cells assessed as inhibition of cell viability measured for 6 to 7 days by cell titer glo assay; assay type: functional, cell-based; outline: as §2
[23] = system: JIYOYE; experiment: Antiproliferative activity against human JIYOYE cells assessed as inhibition of cell viability measured for 6 to 7 days by cell titer glo assay; assay type: functional, cell-based; outline: as §1
[24] = system: A498; experiment: Antiproliferative activity against human A498 cells assessed as inhibition of cell viability measured for 6 to 7 days by cell titer glo assay; assay type: functional, cell-based; outline: as §2
[25] = system: NU-DUL-1; experiment: Antiproliferative activity against human NU-DUL-1 cells assessed as inhibition of cell viability measured for 6 to 7 days by cell titer glo assay; assay type: functional, cell-based; outline: as §3
[26] = system: MOLT-4; experiment: Antiproliferative activity against human MOLT-4 cells assessed as inhibition of cell viability measured for 6 to 7 days by cell titer glo assay; assay type: functional, cell-based; outline: as §1
[27] = system: SUP-B15; experiment: Antiproliferative activity against human SUP-B15 cells assessed as inhibition of cell viability measured for 6 to 7 days by cell titer glo assay; assay type: functional, cell-based; outline: as §3
[28] = system: COLO 205; experiment: Antiproliferative activity against human COLO 205 cells assessed as inhibition of cell viability measured for 6 to 7 days by cell titer glo assay; assay type: functional, cell-based; outline: as §2
[29] = system: RL; experiment: Antiproliferative activity against human RL cells assessed as inhibition of cell viability measured for 6 to 7 days by cell titer glo assay; assay type: functional, cell-based; outline: as §3
[30] = system: NCI-H460; experiment: Antitumor activity in human NCI-H460 cells xenografted in nude mouse assessed as reduction in tumor growth at 25 to 100 mg/kg, ip administered once daily for 5 consecutive days with 2 days off scheduled for 3 cycles measured upto 60 days; settings: dose 25-100 mg/kg, time 60.0 day
[31] = system: Farage; experiment: Antiproliferative activity against human Farage cells assessed as inhibition of cell viability measured for 6 to 7 days by cell titer glo assay; assay type: functional, cell-based; outline: as §2
[32] = Toxicity in SCID nude mouse xenografted with human NCI-H460 cells assessed as drug tolerance at 25 to 100 mg/kg, ip administered once daily for 5 consecutive days with 2 days off scheduled for 3 cycles measured upto 60 days; assay type: organism-based; settings: in vivo, 1440 h, dose 25-100 mg/kg, time < 60 day
[33] = system: RPMI-6666; experiment: Antiproliferative activity against human RPMI-6666 cells assessed as inhibition of cell viability measured for 6 to 7 days by cell titer glo assay; assay type: functional, cell-based; outline: as §3

Sequence of Aurora kinase C (Homo sapiens) (Q9UQB9 whole entry): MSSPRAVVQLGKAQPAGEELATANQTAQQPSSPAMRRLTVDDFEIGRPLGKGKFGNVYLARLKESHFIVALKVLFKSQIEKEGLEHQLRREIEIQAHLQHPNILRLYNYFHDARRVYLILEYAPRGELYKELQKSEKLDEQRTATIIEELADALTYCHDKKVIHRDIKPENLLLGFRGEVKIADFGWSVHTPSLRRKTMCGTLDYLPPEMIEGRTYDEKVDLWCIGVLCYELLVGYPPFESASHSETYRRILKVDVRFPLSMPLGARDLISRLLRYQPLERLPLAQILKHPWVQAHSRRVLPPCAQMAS

CCn1cc(-c2ccnc3[nH]c(-c4cccc(CN(C)C)c4)cc23)c(-c2ccc(NC(=O)N(C)C)cc2)n1 [GSK-1070916]
EC50 [1]: 23 nM | EC50 [2]: 26 nM | Activity [3]: Toxic | EC50 [4]: 2 nM | EC50 [5]: 40 nM | EC50 [6]: 6 nM | EC50 [7]: 54 nM | Activity [8]: Non-Toxic | EC50 [9]: 3 nM | Activity [10]: < 15% | Activity [11]: Non-Toxic | EC50 [12]: 8 nM | MST [13]: 57 days | EC50 [14]: 7 nM | EC50 [15]: 14 nM | EC50 [16]: 4 nM | T1/2 [17]: 4.5 h | EC50 [18]: 5 nM | EC50 [19]: 31 nM | EC50 [20]: 2 nM | Activity [21]: Active | EC50 [22]: 38 nM | EC50 [23]: 5 nM | EC50 [24]: 33 nM | EC50 [25]: 4 nM | EC50 [26]: 3 nM | EC50 [27]: 2 nM | EC50 [28]: 7 nM | EC50 [29]: 10 nM | Activity [30]: inactive | EC50 [31]: 7 nM | Activity [32]: Non-Toxic | EC50 [33]: 10 nM

From ChEMBL document CHEMBL5705886, “GSK1070916, a potent Aurora B/C kinase inhibitor with broad antitumor activity in tissue culture cells and human tumor xenograft models” (Mol Cancer Ther, 2009)
